According to ChEMBL document CHEMBL4334445, “Caspase-Dependent Apoptosis in Prostate Cancer Cells and Zebrafish by Corchorusoside C from Streptocaulon juventas” (J Nat Prod, 2019):

What was measured:
MCF7 = experiment: Cytotoxicity against human MCF7 cells assessed as reduction in cell viability measured after 72 hrs by SRB assay; assay type: functional, cell-based; details: MCF7, 72 h
[1] = Toxicity in 24 hrs post fertilized zebrafish embryo assessed as developmental delay at 50 uM measured after 24 hrs by microscopic analysis; parameters: species or system Danio rerio; details: in vivo
Outline: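 Embryos raised at 28 °C to 24 hpf, then exposed to 50 μM in 1% DMSO in water (vehicle control) for 24 h; larvae examined and photographed by light microscopy for developmental morphology.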

SMILES	IC50 (MCF7) [nM]	Activity [1]
Cc1c2ccncc2c(C)c2c1[nH]c1ccccc12 [ELLIPTECINE]	800	
C[C@@H]1C[C@@H]([C@H](O)CC2CC(=O)NC(=O)C2)C(=O)[C@@H](C)C1 [CYCLOHEXIMIDE]		Toxic
